A short description of series [1]: Hepatocyte stability, rat. The class given is in vitro ADME. The following applies: rat hepatocytes; well-stirred model.
The nature of series [2]: Liver microsome stability, mouse. Format: in vitro ADME. Particulars: mouse liver microsomes; well-stirred model.
A short description of series [3]: Liver microsome stability, human. Format: in vitro ADME. Particulars: human liver microsomes; well-stirred model.
Series [4] is described as follows: Liver microsome stability, dog. Format: in vitro ADME. Particulars: dog liver microsomes; well-stirred model.
Series [5] in a line: Caco-2 permeability assay. Particulars: human. Format: in vitro ADME.
Series [6] is described as follows: Hepatocyte stability, dog. Format: in vitro ADME. Particulars: dog hepatocytes; well-stirred model. The essentials:
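Dog hepatocytes. Intrinsic clearance (CLint) was scaled to blood clearance with the well-stirred liver model: CLb = QH×CLint/(QH + CLint). Dog liver blood flow (QH) was 2.1 L h⁻¹ kg⁻¹.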

Series [7] is described as follows: In vivo pharmacokinetics, dog. The following applies: female Beagle dog, 0.2 mg kg^−1 p.o.; Cmax,p.o./dose p.o.
The nature of series [8]: Liver microsome stability, monkey. Format: in vitro ADME. Particulars: monkey liver microsomes; well-stirred model.
The nature of series [9]: In vivo pharmacokinetics, rat. Particulars: male Wistar rat, 0.6 mg kg^−1 p.o.; Cmax,p.o./dose p.o.
The nature of series [10]: Hepatocyte stability, human. The class given is in vitro ADME. The following applies: human hepatocytes; well-stirred model. In a few lines: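 Human hepatocytes. Intrinsic clearance (CLint) was converted to blood clearance with the well-stirred hepatic model: CLb = QH×CLint/(QH + CLint). Human liver blood flow (QH) was 1.32 L h⁻¹ kg⁻¹.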
A short description of series [11]: Liver microsome stability, rat. The class given is in vitro ADME. The following applies: rat liver microsomes; well-stirred model.
Series [12] is described as follows: Hepatocyte stability, monkey. The class given is in vitro ADME. Particulars: monkey hepatocytes; well-stirred model.

Take `Cc1ccc2nc(C)cc(C(=O)Nc3c(C)nn(Cc4ccc(F)cc4)c3C)c2c1` [Compound 2]: the “Hep stability CL b,Hep” value in [1] worked out at 61.7 mL/min/kg. Also, the “LM stability CL b,LM” value in series [2] is 66.7 mL/min/kg; in [3] it was 20 mL/min/kg.

Regarding `Cc1c(NC(=O)c2cc(C(F)(F)F)nc3ccc(Br)cc23)c(C(F)(F)F)nn1Cc1ccc(F)cc1` [Compound 12], the “Hep stability CL b,Hep” value in [1] came out at 43.3 mL/min/kg. In series [2], the “LM stability CL b,LM” value stood at 36.7 mL/min/kg.

Consider `Cc1c(NC(=O)c2cc(C(N)=O)nc3ccccc23)c(C(F)(F)F)nn1Cc1ccc(C#N)cc1` [Compound 13], for which the “LM stability CL b,LM” value in series [4] is 1 mL/min/kg; in series [2] it was 23.3 mL/min/kg; in series [3], 3.5 mL/min/kg. The results for the “Hep stability CL b,Hep” value in series [1] and in series [6] were 30 mL/min/kg and 1.83 mL/min/kg, respectively. For the same compound, the apical-to-basolateral permeability (Papp A→B) at 2 h, 2 µM in [5] was 7.4 ×10⁻⁶ cm/s.

Consider `Cc1ccc2nc(C(N)=O)cc(C(=O)Nc3c(C(F)(F)F)nn(Cc4ccc(C#N)cc4)c3C)c2c1` [Compound 17], for which, in series [1], the “Hep stability CL b,Hep” value worked out at 33.3 mL/min/kg. In series [2], the “LM stability CL b,LM” value amounted to 38.3 mL/min/kg.

On to `Cc1c(NC(=O)c2cc(C(N)=O)nc3cc(F)ccc23)c(C(F)(F)F)nn1Cc1ccc(C#N)cc1` [Compound 19, N ^4 ‐[1‐(4‐Cyanobenzyl)‐5‐methyl‐3‐(trifluoromethyl)‐1H‐pyrazol‐4‐yl]‐7‐fluoroquinoline‐2,4‐dicarboxamide], for which the “C max,norm,p.o.” value in series [7] is given as 0.93 kg L ^−1; in series [9], 0.33 kg L ^−1. The “LM stability CL b,LM” value was “stable” in series [4], 12.7 mL/min/kg in series [8] and 5.33 mL/min/kg in series [3]. In addition, the “Hep stability CL b,Hep” value amounted to 6.17 mL/min/kg in series [10] and 3.33 mL/min/kg in series [6].

For `Cc1c(NC(=O)c2cc(C(N)=O)nc3cc(F)ccc23)c(C(C)C)nn1Cc1ccc(C#N)cc1` [Compound 43], the “LM stability CL b,LM” value in series [3] worked out at 14.5 mL/min/kg.

In the case of `Cc1c(NC(=O)c2cc(C(N)=O)nc3cc(F)ccc23)c(C(F)(F)F)nn1Cc1ccc(C#N)cn1` [Compound 54], the “LM stability CL b,LM” value in [4] came out at 0.017 mL/min/kg; in series [2], 6 mL/min/kg; in [8], 6.67 mL/min/kg; in series [11], 6.17 mL/min/kg; in series [3], 3.17 mL/min/kg. Besides, the “Hep stability CL b,Hep” value worked out at 0.67 mL/min/kg in series [1], 0.5 mL/min/kg in series [10], 0.017 mL/min/kg in series [6] and 5.33 mL/min/kg in series [12].

`Cc1c(NC(=O)c2cc(C(N)=O)nc3cc(F)ccc23)c(C(F)(F)F)nn1Cc1cnc(C#N)cn1` [Compound 57]: the “Hep stability CL b,Hep” value in series [1] was found to be 20 mL/min/kg. Also, the “LM stability CL b,LM” value in series [3] came out at 8.83 mL/min/kg.

Consider `Cc1c(NC(=O)c2cc(C(N)=O)nc3cc(F)ccc23)c(C(F)(F)F)nn1Cc1ncc(C#N)cn1` [Compound 58], for which the “Hep stability CL b,Hep” value in [1] came to 14.8 mL/min/kg. Further, the “LM stability CL b,LM” value in series [3] worked out at 3.67 mL/min/kg.
